This note sets out measurements from ChEMBL document CHEMBL2396559, “Synthesis and preliminary biological evaluation of a compound library of triazolylcyclitols” (2013).

A short description of experiment [1]: Immunosuppressive activity against C57Bl/6 mouse splenic lymphocytes assessed as concanavalin A-induced cell proliferation at > 0.002 nM incubated for 1 hr prior to concanavalin A challenge measured after 48 hrs by resazurin reduction assay relative to control. It is filed as functional, Splenic lymphocyte. Also noted: scale not given: the % may be the effect or the level left. In outline: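 Splenocytes from male C57Bl/6 mice were plated at 1×10^6 cells/mL, 37 °C, 5% CO2. Compounds at 0.002–200 nM were added for 1 h, then cells were incubated with or without concanavalin A (0.5 µg/mL) for 48 h. Resazurin 0.01% was added for 24 h, then OD read at 570 and 600 nm and proliferation taken as the difference. Compared with ConA plus vehicle. Three animals in triplicate.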
(Alamar Blue is a resazurin reagent that responds to reducing activity.)

Another experiment deals with Splenic lymphocyte. The experiment can be described thus: Immunosuppressive activity against C57Bl/6 mouse splenic lymphocytes assessed as cell viability at 200 nM after 72 hrs by MTT assay. It is filed as functional. In outline:
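Spleens from male 18-week-old C57Bl/6 mice were teased through a strainer, washed in RPMI and resuspended in RPMI with 10% FBS. Cells were counted by trypan blue and cultured in triplicate at 37 °C for 72 h with vehicle (medium, 0.1% DMSO), 10% DMSO or compound at 200 nM. MTT was added for 2 h, formazan dissolved in DMSO and read at 570 nm. Viability taken as % of vehicle after blank subtraction. Three animals.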

The test system of a further experiment is Nannizzia gypsea. The experiment can be described thus: Antifungal activity against Microsporum gypseum ATCC 24102 assessed as growth inhibition at 10 mg/mL by bioautographic agar overlay method. It is filed as functional, organism-based. Summed up: (§1)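 Samples at 10 mg/mL spotted on silica gel TLC plates, overlaid with a thin Sabouraud agar film inoculated 50:1 with fresh-culture suspension at 10^6 cells or spores/mL. Incubation time and conditions were set per fungus. Growth-free zones around spots scored qualitatively. Same plate carried DMSO 1% negative control plus amphotericin B and ketoconazol controls.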

A further experiment concerns Trichophyton rubrum. As to the kind of experiment: Antifungal activity against Trichophyton rubrum ATCC 28188 assessed as growth inhibition at 10 mg/mL by bioautographic agar overlay method. The experiment is classed as functional, organism-based. In outline: as §1
In experiment [2] the test system is Trichophyton mentagrophytes. As to the kind of experiment: Antifungal activity against Trichophyton mentagrophytes ATCC 9533 assessed as growth inhibition at 10 mg/mL by bioautographic agar overlay method. It is filed as functional, organism-based. In outline:
as §1

For the next experiment, the system named is Cryptococcus neoformans. As to the kind of experiment: Antifungal activity against Cryptococcus neoformans ATCC 14116 assessed as growth inhibition at 10 mg/mL by bioautographic agar overlay method. The experiment is classed as functional, organism-based. In outline: as §1
A further experiment deals with Nakaseomyces glabratus. The experiment can be described thus: Antifungal activity against Candida glabrata ATCC 15126 assessed as growth inhibition at 10 mg/mL by bioautographic agar overlay method. The experiment is classed as functional, organism-based. Summed up:
as §1

For a further experiment, the system named is Candida parapsilosis. The experiment can be described thus: Antifungal activity against Candida parapsilosis ATCC 22919 assessed as growth inhibition at 10 mg/mL by bioautographic agar overlay method. It is filed as functional, organism-based. Summed up: as §1
In the next experiment the test system is Candida albicans. As to the kind of experiment: Antifungal activity against Candida albicans ATCC 90022 assessed as growth inhibition at 10 mg/mL by bioautographic agar overlay method. The experiment is classed as functional, organism-based. Summed up:
as §1

Activity calls are given as the source filed them. No cut-off for these calls is given here.

As to `C#Cc1cccc(-c2cn([C@@H]3C=C(Br)[C@@H](O)[C@@H](O)[C@@H]3O)nn2)c1`, the Activity entry in experiment [1] is “<=30%”. In addition, in the experiment on Splenic lymphocyte, the outcome was inactive. For the same compound, the “growth inhibition (GI)” value (in the experiment with Nannizzia gypsea; with Trichophyton rubrum; in [2]; with Cryptococcus neoformans; in the experiment on Nakaseomyces glabratus; with Candida albicans) was “inactive” each time. Moreover, the “growth inhibition (GI)” value in the experiment with Candida parapsilosis is “Active”.
With `O[C@H]1[C@H](O)[C@H](n2cc(-c3ccc(-c4cn([C@H]5C=C(Br)[C@@H](O)[C@@H](O)[C@@H]5O)nn4)cc3)nn2)C=C(Br)[C@H]1O` (mixture of isomers), the Activity result in [1] is reported as “<=30%”. Besides, the result in the experiment on Splenic lymphocyte was inactive. Further, the “growth inhibition (GI)” value (with Nannizzia gypsea; in the experiment with Trichophyton rubrum; in [2]; in the experiment on Cryptococcus neoformans; in the experiment with Nakaseomyces glabratus; in the experiment on Candida parapsilosis) was “inactive” in each case. In the experiment with Candida albicans, the “growth inhibition (GI)” value is “inactive”.
In the case of `O[C@H]1[C@H](O)[C@@H](n2cc(-c3cccc(-c4cn([C@H]5C=C(Br)[C@@H](O)[C@@H](O)[C@@H]5O)nn4)c3)nn2)C=C(Br)[C@H]1O`, the Activity entry in experiment [1] is reported as “<=30%”. Further, the result with Splenic lymphocyte was inactive. Moreover, the “growth inhibition (GI)” value (in the experiment on Nannizzia gypsea; in the experiment on Trichophyton rubrum; in [2]; in the experiment on Cryptococcus neoformans; in the experiment with Nakaseomyces glabratus; in the experiment on Candida parapsilosis) was “inactive” throughout. Besides, the “growth inhibition (GI)” value in the experiment with Candida albicans is “inactive”.
Regarding `C#Cc1ccc(-c2cn([C@H]3C=C(Br)[C@@H](O)[C@@H](O)[C@@H]3O)nn2)cc1`, the Activity entry in experiment [1] is “<=30%”. Besides, the result with Splenic lymphocyte was inactive. The “growth inhibition (GI)” value (with Nannizzia gypsea; with Trichophyton rubrum; in [2]; in the experiment on Cryptococcus neoformans; in the experiment with Nakaseomyces glabratus; in the experiment with Candida parapsilosis) was “inactive” throughout. Moreover, the “growth inhibition (GI)” value in the experiment with Candida albicans was “inactive”.
On to `C#Cc1cccc(-c2cn([C@H]3C=C(Br)[C@@H](O)[C@@H](O)[C@@H]3O)nn2)c1`, for which the Activity entry in experiment [1] was “<=30%”. Moreover, the result in the experiment on Splenic lymphocyte was inactive. Also, the “growth inhibition (GI)” value (in the experiment with Nannizzia gypsea; in the experiment with Trichophyton rubrum; in [2]; with Cryptococcus neoformans; in the experiment with Nakaseomyces glabratus; in the experiment on Candida parapsilosis) was “inactive” throughout. The “growth inhibition (GI)” value in the experiment with Candida albicans was “inactive”.
As for `O[C@H]1[C@H](O)[C@H](n2cc(-c3cccc(-c4cn([C@H]5C=C(Br)[C@@H](O)[C@@H](O)[C@@H]5O)nn4)c3)nn2)C=C(Br)[C@H]1O` (mixture of isomers), the Activity entry in [1] is reported as “<=30%”. The result in the experiment with Splenic lymphocyte was inactive. The “growth inhibition (GI)” value with Nannizzia gypsea, in the experiment with Trichophyton rubrum, in the experiment with Cryptococcus neoformans, with Candida parapsilosis and with Candida albicans was “inactive” in each case. Moreover, the “growth inhibition (GI)” value (in [2]; with Nakaseomyces glabratus) was “Active” throughout.
Consider `O[C@H]1[C@H](O)[C@H](n2cc(-c3cccc(-c4cn([C@@H]5C=C(Br)[C@@H](O)[C@@H](O)[C@@H]5O)nn4)c3)nn2)C=C(Br)[C@H]1O`, for which the Activity result in experiment [1] was “<=30%”. Further, the result in the experiment on Splenic lymphocyte was inactive. Besides, the “growth inhibition (GI)” value (in the experiment on Nannizzia gypsea; in the experiment with Trichophyton rubrum; in experiment [2]; with Cryptococcus neoformans; with Nakaseomyces glabratus; with Candida parapsilosis) was “inactive” in each case. For the same compound, the “growth inhibition (GI)” value in the experiment with Candida albicans is “inactive”.
Take `O[C@H]1[C@H](O)[C@H](n2cc(-c3ccc(-c4cn([C@@H]5C=C(Br)[C@@H](O)[C@@H](O)[C@@H]5O)nn4)cc3)nn2)C=C(Br)[C@H]1O`: the Activity entry in [1] is “<=30%”. Besides, the outcome in the experiment with Splenic lymphocyte was inactive. In addition, the “growth inhibition (GI)” value (with Nannizzia gypsea; in the experiment with Trichophyton rubrum; in [2]; with Cryptococcus neoformans; with Nakaseomyces glabratus; in the experiment with Candida albicans) was “inactive” throughout. Further, in the experiment with Candida parapsilosis, the “growth inhibition (GI)” value was “Active”.
Regarding `C#Cc1ccc(-c2cn([C@@H]3C=C(Br)[C@@H](O)[C@@H](O)[C@@H]3O)nn2)cc1`, the Activity entry in experiment [1] is given as “<=30%”. The outcome in the experiment on Splenic lymphocyte was inactive. Besides, the “growth inhibition (GI)” value (in the experiment on Nannizzia gypsea; in the experiment with Trichophyton rubrum; in experiment [2]; in the experiment on Cryptococcus neoformans; in the experiment with Nakaseomyces glabratus; in the experiment with Candida albicans) was “inactive” throughout. The “growth inhibition (GI)” value in the experiment on Candida parapsilosis was “Active”.
With `O[C@H]1[C@H](O)[C@@H](n2cc(-c3ccc(-c4cn([C@H]5C=C(Br)[C@@H](O)[C@@H](O)[C@@H]5O)nn4)cc3)nn2)C=C(Br)[C@H]1O`, the Activity entry in experiment [1] is recorded as “<=30%”. Besides, the outcome in the experiment with Splenic lymphocyte was inactive. For the same compound, the “growth inhibition (GI)” value in the experiment with Nannizzia gypsea and in the experiment on Trichophyton rubrum was “Active” in each case. Also, the “growth inhibition (GI)” value (in experiment [2]; in the experiment on Cryptococcus neoformans; with Nakaseomyces glabratus; in the experiment with Candida parapsilosis; in the experiment with Candida albicans) was “inactive” throughout.
